According to the RNAGym collection of RNA variant scans (doi:10.1126/science.aae0568):
Fewer inactive variants are shown than the library holds.

B1: tRNA (parent)
chain: GUUCCGUUGGCGUAAUGGUAACGCGUCUCCCUCCUAAGGAGAAGACUGCGGGUUCGAGUCCCGUACGGAACG

Variants of: B1
Test: yeast fitness relative to wild type (ratio to wild type); higher = fitter; tRNA-Arg(CCU), competitive growth, 37 C, YPD
In short: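 Variants of the tRNA-Arg(CCU) gene were chemically synthesised with a 3% per-site mutation rate across 69 sites and placed at the native genomic locus in Saccharomyces cerevisiae. Six parallel replicates of the pooled strains were competed in YPD at 37°C for 24 hours, and gene amplicons from the start and end populations were read by 100-nucleotide paired-end sequencing. Darwinian fitness relative to wild type was derived from changes in genotype frequencies. Genotypes required ≥ 100 starting reads, and estimates < 0.5 were set to 0.5.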

| Variant | yeast fitness |
| --- | --- |
| A20G C34U G38A A43G | ≤ 0.5 |
| A20G C34U G38A A43G G68U | ≤ 0.5 |
| A20G C46A | 0.925 |
| A20G C46A C61G | ≤ 0.5 |
| A20G C46G | 0.942 |
| A20G C46U A57C | 0.514 |
| A20G C46U A70G | 0.794 |
| A20G C46U G50C C61A A70C | 0.7 |
| A20G C49G | 0.855 |
| A20G C49G U59A | 0.556 |
| A20G C49U | 0.922 |
| A20G C49U A69U | 0.779 |
| A20G C49U C66U | 0.684 |
| A20G C49U C66U A70C | ≤ 0.5 |
| A20G C55A | 0.585 |
| A20G C55G | 0.586 |
| A20G C60A A70C | 0.556 |
| A20G C60A A70U | 0.605 |
| A20G C60G A69C | ≤ 0.5 |
| A20G C60G A70C | 0.604 |
| A20G C60U C66U | ≤ 0.5 |
| A20G C61G | 0.617 |
| A20G C61U | 0.964 |
| A20G C62A | 0.715 |

| Variant | yeast fitness |
| --- | --- |
| A20G C62G | 0.804 |
| A20G C66G | 0.809 |
| A20G C66U | 0.857 |
| A20G G23A A45U G56A | 0.539 |
| A20G G23A C24G | ≤ 0.5 |
| A20G G23A C24G C60G | ≤ 0.5 |
| A20G G23A C33G | 0.629 |
| A20G G23A C33G A69U | ≤ 0.5 |
| A20G G23A G38C | 0.656 |
| A20G G23A G38C G63A C66A | ≤ 0.5 |
| A20G G23A U26G | ≤ 0.5 |
| A20G G23C C31U C46G A70U | 0.57 |
| A20G G23C G38C | ≤ 0.5 |
| A20G G23C G63C | 0.613 |
| A20G G25A C33U G39A A57G U59C | ≤ 0.5 |
| A20G G25A C34A G50C | 0.578 |
| A20G G25A C55A | ≤ 0.5 |
| A20G G25A C66U | 0.682 |
| A20G G25C C34U G41A C49G | ≤ 0.5 |
| A20G G25C C49A | ≤ 0.5 |
| A20G G25C C49U | 0.76 |
| A20G G25C C61U A65G | 0.647 |
| A20G G25C G51C | 0.658 |
| A20G G25C U35C G58C | ≤ 0.5 |

| Variant | yeast fitness |
| --- | --- |
| A20G G25C U47A G56C U59C | ≤ 0.5 |
| A20G G38A U47C | 0.685 |
| A20G G38C | 0.789 |
| A20G G38C C66A | ≤ 0.5 |
| A20G G39A | 0.955 |
| A20G G39C | 0.829 |
| A20G G39C G48A | 0.924 |
| A20G G39U A40C | ≤ 0.5 |
| A20G G41A A70G | 0.571 |
| A20G G41A C60G A65G | 0.585 |
| A20G G41A C61U | 0.644 |
| A20G G41A G67C | 0.601 |
| A20G G44C | 0.929 |
| A20G G48A | 0.933 |
| A20G G48A A70G | 0.803 |
| A20G G48A C49G U59A | ≤ 0.5 |
| A20G G50A A57U | 0.542 |
| A20G G50C | 0.636 |
| A20G G50C C60G | 0.634 |
| A20G G50C C61A A69G | ≤ 0.5 |
| A20G G50C C61U | ≤ 0.5 |
| A20G G50C U54G | ≤ 0.5 |
| A20G G50U | 0.831 |
| A20G G51A | 0.859 |

| Variant | yeast fitness |
| --- | --- |
| A20G G51C C61G | 0.546 |
| A20G G52A | 0.664 |
| A20G G56A | 1.01 |
| A20G G56U | 0.804 |
| A20G G56U A65G | 0.587 |
| A20G G58A | 0.97 |
| A20G G58A A70C | 0.836 |
| A20G G58U | 0.781 |
| A20G G63A | 0.903 |
| A20G G63C | 0.837 |
| A20G G67C | 0.861 |
| A20G G67U | 0.965 |
| A20G G68C | 0.758 |
| A20G G68U | 0.866 |
| A20G U26A | 0.884 |
| A20G U26A A45C | 0.519 |
| A20G U26A C61G A65C | 0.518 |
| A20G U26A C66A | ≤ 0.5 |
| A20G U26A U35A A37U | 0.55 |
| A20G U26C A37C G68A | ≤ 0.5 |
| A20G U26C A42U | 0.715 |
| A20G U28A A37G C55G | 0.578 |
| A20G U28A A40G | ≤ 0.5 |
| A20G U28A A42G C55A C66A | ≤ 0.5 |

| Variant | yeast fitness |
| --- | --- |
| A20G U28A A69C | ≤ 0.5 |
| A20G U28A C31U U54A | 0.613 |
| A20G U28A U53A | ≤ 0.5 |
| A20G U28C | 0.934 |
| A20G U28C A40C | 0.634 |
| A20G U28C A40U | 1.04 |
| A20G U28C C49A | ≤ 0.5 |
| A20G U28C G68C | 0.664 |
| A20G U28G A57U A70U | ≤ 0.5 |
| A20G U28G A57U C62U | ≤ 0.5 |
| A20G U28G A69U | ≤ 0.5 |
| A20G U32A | 0.719 |
| A20G U32A C34G A43G G50C U64A | ≤ 0.5 |
| A20G U32C A57G | 0.724 |
| A20G U32C G67C | 0.735 |
| A20G U32C U47A | 0.626 |
| A20G U35A A40C G52A C60A C61G | 0.6 |
| A20G U35A U54G | ≤ 0.5 |
| A20G U35C | 0.836 |
| A20G U35C A36G | 0.727 |
| A20G U35C G50C | ≤ 0.5 |
| A20G U35C G56C G68C | ≤ 0.5 |
| A20G U35G | 0.708 |
| A20G U47G G68U | ≤ 0.5 |

| Variant | yeast fitness |
| --- | --- |
| A20G U53A | 0.692 |
| A20G U53G | 0.571 |
| A20G U54A | 0.681 |
| A20G U54G | 0.524 |
| A20G U59A | 0.79 |
| A20G U59C | 0.972 |
| A20G U59G | 0.921 |
| A20G U59G A65U | 1.05 |
| A20G U59G A69C | 0.526 |
| A20G U64A | 0.902 |
| A20G U64C | 0.929 |
| A20G U64C C66G | ≤ 0.5 |
| A20G U64G | 0.817 |
| A20G U64G A70C | 0.619 |
| A20U A21C A45U | 0.675 |
| A20U A21C C22U U53C U64A | 0.77 |
| A20U A21C C27A G68A | ≤ 0.5 |
| A20U A21C C29U A57C | ≤ 0.5 |
| A20U A21C C31A | ≤ 0.5 |
| A20U A21G C22A G48A C49G | ≤ 0.5 |
| A20U A21G C31U | 0.609 |
| A20U A21G C31U C46A | ≤ 0.5 |
| A20U A21U A65U G67A | ≤ 0.5 |
| A20U A21U A69U | 0.675 |

| Variant | yeast fitness |
| --- | --- |
| A20U A21U C31G C55A G68U | ≤ 0.5 |
| A20U A36C | 0.627 |
| A20U A36C A43U | 0.641 |
| A20U A36C C49A C66G | ≤ 0.5 |
| A20U A36G | 0.766 |
| A20U A36G A37G C55G | 0.546 |
| A20U A36G C49U A70U | ≤ 0.5 |
| A20U A36G C49U C55G | 0.501 |
| A20U A36G C55G A65U | 0.52 |
| A20U A36G C55G G56A | ≤ 0.5 |
| A20U A36G C55U | 0.573 |
| A20U A36G G38A A40U | 0.501 |
| A20U A36G U54C C55G | ≤ 0.5 |
| A20U A36U G44A G51C G52A | ≤ 0.5 |
| A20U A37C | 0.723 |
| A20U A37C C46G | 0.528 |
| A20U A40C | 0.712 |
| A20U A40C A42U | ≤ 0.5 |
| A20U A40G G44C | ≤ 0.5 |
| A20U A40G G44C G58C | 0.574 |
| A20U A40G G50A | ≤ 0.5 |
| A20U A40G U64A | 0.508 |
| A20U A40U | 0.654 |
